{"source": "paper PMC5198968", "about": "(Cancer Science, 2016)", "key": {"[1]": {"experiment": "Pharmacokinetics in plasma and urine", "type": "in vivo, human", "details": "for half-life: human, plasma, oral, t ½,ss, gMean (gCV%)", "outline": "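Oral dosing twice daily, at 100, 150 or 200 mg depending on group. Blood was drawn predose and 1, 2, 3, 4, 6, 8, 10 and 24 h postdose on cycle 1 day 15, plus predose and 2 h postdose on cycle 2 days 1 and 15. Urine was collected over 24 h on cycle 1 day 15 and stored at −20°C or below. Analysis was by LC-MS/MS, with non-compartmental parameters, in treated patients with an evaluable PK end-point.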"}, "[2]": {"system": "patients with advanced solid tumors", "details": "phase I studies in advanced solid tumors; cited from earlier work"}, "[3]": {"details": "dose-normalized AUC at steady state"}}}
{"smiles": "COC(=O)c1ccc2c(c1)NC(=O)/C2=C(\\Nc1ccc(N(C)C(=O)CN2CCN(C)CC2)cc1)c1ccccc1", "note": "[nintedanib]", "values": [{"measurement": "Time at which plasma concentrations reached their maximum", "setting": "[1]; after multiple oral dose administration at steady state", "value": "3 to 4", "unit": "h"}, {"measurement": "Correlation between nintedanib exposure (AUCτ,ss,norm) and AST or ALT levels", "setting": "[1]; days 1–22 of cycle 1", "value": "no clear correlation"}, {"measurement": "Increase in AUCτ,ss,norm, Child–Pugh score 7 versus score 5 or 6", "setting": "[1]; [3]", "value": 37, "unit": "%"}, {"measurement": "Increase in AUCτ,ss,norm, group II versus group I", "setting": "[1]; [3]", "value": 26, "unit": "%"}, {"measurement": "half-life", "setting": "[1]; 100 mg, Group II (moderate liver impairment), 100 mg b.i.d., n = 2, steady state", "value": 41.6, "unit": "h"}, {"measurement": "half-life", "setting": "[1]; 150 mg, Group I (mild liver impairment), 150 mg b.i.d., n = 3, steady state", "value": 23.6, "unit": "h"}, {"measurement": "half-life", "setting": "[1]; 150 mg, Group II (moderate liver impairment), 150 mg b.i.d., n = 3, steady state", "value": 14.6, "unit": "h"}, {"measurement": "half-life", "setting": "[1]; 200 mg, Group I (mild liver impairment), 200 mg b.i.d., n = 9, steady state", "value": 16.6, "unit": "h"}, {"measurement": "half-life", "setting": "[1]; 200 mg, Group II (moderate liver impairment), 200 mg b.i.d. (n = 7), steady state", "value": 17.7, "unit": "h"}, {"measurement": "Administered dose recovered in the urine", "setting": "[1]; over 24 hours after dosing at steady state", "value": "0.49–0.66%"}, {"measurement": "AUCτ,ss of individual patients with high exposure", "setting": "[1]; two patients in group I, 200 mg b.i.d. cohort", "value": 5700, "unit": "ng·h/mL"}, {"measurement": "Primary DLT", "setting": "[2]", "value": "elevated liver enzymes"}]}
